This passage reports Activity and fold change (FC) results from ChEMBL document CHEMBL1155436, “Phantasmidine: an epibatidine congener from the ecuadorian poison frog Epipedobates anthonyi” (J Nat Prod, 2010).

Calls of active or inactive are those of the source. The rule behind the calls is not given here.

Experiment [1] has as its target T1, Neuronal acetylcholine receptor; alpha3/beta4 (Rattus norvegicus) (UniProt P04757+P12392). In words: Agonist activity at rat alpha3beta4 nAChR expressed in HEK cells assessed as membrane depolarization after 1 hr by HPLC based fluorescence assay. The format is functional, cell-based. Particulars: HEK293. In a few lines: (§1)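 Membrane potential assay in G418-selected KXR3β4R2, KXR4β4R1 or KXR4β2R2 lines on poly-D-lysine plates (DMEM, 10% FBS, near confluence). Cells washed in HBSS/HEPES pH 7.4 and loaded with no-wash dye 1 h dark at room temperature. Fractions reconstituted in HBSS/HEPES, added after 15 s basal, read 105 s. Nicotine (300 µM added solution) and KCl (160 mM) follow. Peak response normalised to KCl maximum after basal subtraction.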

Experiment [2] has as its target T1, Neuronal acetylcholine receptor; alpha3/beta4 (Rattus norvegicus). In words: Agonist activity at rat alpha3beta4 nAChR expressed in HEK cells assessed as elevation of intracellular calcium after 1 hr by HPLC based fluorescence assay. The format is functional, cell-based. Particulars: HEK293.
Experiment [3] deals with Neuronal acetylcholine receptor; alpha4/beta2 (Rattus norvegicus) (UniProt P09483+P12390). The experiment can be described thus: Agonist activity at rat alpha4beta2 nAChR expressed in HEK cells assessed as membrane depolarization after 1 hr by HPLC based fluorescence assay. In kind it is functional, cell-based. The note with it: HEK293. In a few lines:
as §1

Experiment [4] addresses T2, Neuronal acetylcholine receptor; alpha3/beta4 (Homo sapiens) (UniProt P30926+P32297). In words: Agonist activity at human alpha3beta4 nAChR in human SH-SY5Y cells assessed as membrane depolarization after 1 hr by HPLC based fluorescence assay. In kind it is functional, cell-based. In a few lines: (§2)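 Membrane potential dye assay in native SH-SY5Y, IMR-32 or TE-671 cells. Cells grown near confluence on poly-D-lysine plates in DMEM with 10% FBS, washed in HBSS/20 mM HEPES pH 7.4, then loaded with dye 1 h in dark at room temperature. Ex 530/em 565 nm. Sequence: 15 s basal, HPLC fraction 105 s, 300 µM nicotine (added solution), 160 mM KCl (added solution). Response = basal-subtracted peak ÷ KCl maximum.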

Experiment [5] has as its target Neuronal acetylcholine receptor; alpha4/beta2 (Homo sapiens) (UniProt P17787+P43681). The experiment can be described thus: Agonist activity at human alpha4beta2 nAChR expressed in human K177 cells assessed as membrane depolarization after 1 hr by HPLC based fluorescence assay. In kind it is functional, cell-based.
The target in experiment [6] is T2, Neuronal acetylcholine receptor; alpha3/beta4 (Homo sapiens). The experiment can be described thus: Agonist activity at human alpha3beta4 nAChR in human IMR32 cells assessed as membrane depolarization after 1 hr by HPLC based fluorescence assay. The format is functional, cell-based. The note with it: IMR-32. In a few lines: as §2
The target of experiment [7] is Acetylcholine receptor; alpha1/beta1/delta/gamma (Homo sapiens) (UniProt P02708+P07510+P11230+Q07001). The experiment can be described thus: Agonist activity at human alpha-1-beta-1-gamma-delta nAChR expressed in human TE671 cells assessed as membrane depolarization after 1 hr by HPLC based fluorescence assay. In kind it is functional, cell-based. Particulars: TE-671. In a few lines: as §2

Experiment [8] has as its target Neuronal acetylcholine receptor; alpha4/beta4 (Rattus norvegicus) (UniProt P09483+P12392). In words: Agonist activity at rat alpha4beta4 nAChR expressed in HEK cells assessed as membrane depolarization after 1 hr by HPLC based fluorescence assay. In kind it is functional, cell-based. The note with it: HEK293. The gist of the method: as §1
A short description of experiment [9]: Selectivity of beta4 nAChR over beta2 nAChR.

`Clc1ccc2c(n1)O[C@@]13CC[C@@H]1NC[C@@H]23`: the outcome in experiment [1], in experiment [2], in [4], in [6] and in experiment [8] was Active. Further, the outcome in experiment [3], in experiment [5] and in [7] was inactive.

In the case of `O=C1NC[C@@]2(CN3CCC2CC3)O1`, the fold change (FC) in experiment [9] is > 20.

As for `c1cncc([C@H]2C[C@@H]3CC[C@H]2N3)c1`, the fold change (FC) in experiment [9] was found to be 3.

The compound `Clc1ccc(C2=CCC[C@@H]3CC[C@H]2N3)cn1` had a fold change (FC) in experiment [9] of 3.

On to `Clc1ccc(C2CC3CCC2N3)cn1` (stereo not given), for which the result in experiment [1], in [2], in experiment [4] and in experiment [6] was Active.
